Experimental findings from ChEMBL document CHEMBL1123543, “3,7-Diazabicyclane: a new narcotic analgesic” (J Med Chem, 1986) are described below.

In test [1] the test system is Mus musculus. The test can be described thus: Effective dose for analgetic activity on subcutaneous administration in mice using Writhing test. It is filed as functional. Particulars: sc. The procedure, abridged: (§1)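 Mouse acetic acid writhing assay. Compounds were given as methanesulfonic acid salts, dissolved in deionized water and injected subcutaneously. ED50 values and 95% confidence limits were calculated by the Litchfield–Wilcoxon method.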
(In writhing tests, fewer writhes than in controls are read as antinociception.)

The subject of test [2] is Rattus norvegicus. The test can be described thus: Effective dose for analgetic activity on intracerebroventricular administration in rats using tail flick test. It is filed as functional. The method, boiled down: (§2)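 Rats had cannulae stereotaxically implanted in the lateral ventricle (AP 0.0, L 2.0 from bregma, 3.5 mm below dura) and recovered for 2 weeks. Methanesulfonate salts in artificial rat CSF were injected icv at 10 μL over 30 s, with doses given as total amount. CSF alone served as control. After 0.5 h of acclimation in restraint, the tail was immersed 5 cm in 55 °C water at 5, 10, 15 and 20 min. Withdrawal latency was timed with a 30 s cutoff, averaging three observations. ED50 and 95% confidence limits were derived by Litchfield–Wilcoxon.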
In general terms: Hot-plate and tail-flick tests time the reaction to a heat stimulus.

Test [3] has as its system Rattus norvegicus. Briefly: Effective dose for analgetic activity on intracerebroventricular administration in rats using tail flick test; Inactive at 780 nM. The test is classed as functional, organism-based. The method, boiled down:
as §2

For test [4], the system named is Mus musculus. The test can be described thus: Effective dose for analgetic activity on subcutaneous administration in mice using Writhing test; Inactive at 460 uM/kg. The test is classed as functional, organism-based. The method, boiled down: as §1
In the next test the target is Opioid receptor (Rattus norvegicus, UniProt P33533+P34975+P33535). Briefly: Concentration required to inhibit opiate receptor using radioligand [3H]- Etorphine. It is filed as protein assay.
Test [5] has as its system Mus musculus. The test can be described thus: Effective dose for analgetic activity on subcutaneous administration in mice using Writhing test; Inactive. The test is classed as functional, organism-based. The method, boiled down:
as §1

Test [6] has as its system Rattus norvegicus. Briefly: Effective dose for analgetic activity on intracerebroventricular administration in rats using tail flick test; Inactive. It is filed as functional, organism-based. The procedure, abridged:
as §2

The source made the active and inactive calls.

Regarding `CN1CC[C@]23c4c5ccc(O)c4O[C@H]2[C@@H](O)C=C[C@H]3[C@H]1C5` [MORPHINE], the ED50 was 3 µmol/kg with Mus musculus [1] and 23 nM in the test on Rattus norvegicus [2].

The IC50 is the point on the concentration scale where inhibition reaches its midpoint. As to `CCC(=O)OC(c1ccccc1)C1C2CN(C)CC1CN(C)C2` (stereo not drawn), the ED50 result in the test on Rattus norvegicus [3] and in the test with Mus musculus [4] was “inactive” throughout. At Opioid receptor, the IC50 came out at 7600 nM.

Consider `COC(c1ccccc1)C1C2CN(C)CC1CN(C)C2` (stereo not drawn), for which the IC50 at Opioid receptor was 7200 nM. Further, the ED50 entry in the test on Mus musculus [5] and in the test with Rattus norvegicus [6] was “inactive” in each case.

For the compound `COC(c1cccc(O)c1)C1C2CN(C)CC1CN(C)C2` (stereo not drawn), the ED50 in the test with Mus musculus [1] was found to be 0.56 µmol/kg. The same compound returned an IC50 at Opioid receptor of 2300 nM.

Consider `CCC(=O)OC(c1cccc(O)c1)C1C2CN(C)CC1CN(C)C2` (stereo not drawn), for which the ED50 in the test with Mus musculus [1] stood at 0.85 µmol/kg; in the test with Rattus norvegicus [2], 25 nM. At Opioid receptor, this compound gave a 50% inhibitory concentration (IC50) of 530 nM.
